Test results published in ChEMBL document CHEMBL1124414, “2(1H)-quinolinones with cardiac stimulant activity. 2. Synthesis and biological activities of 6-(N-linked, five-membered heteroaryl) derivatives” (1989).

What was measured:
Canis familiaris [1] = test: Relative inotropic potency compared with 4-[4-[2-(1,1-dioxo-2-isothiazolidinyl)ethyl]-1-piperidinyl]-6,7-dimethoxyquinazoline at 50 ug/kg after administration at 25 ug/kg intravenously to anesthetized dogs; type: functional, Canis lupus familiaris
Method in brief: (§1)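 Anesthetized dogs instrumented for dP/dt max from left ventricular pressure by carotid catheter. Drug given iv in 0.9% saline. The standard quinazoline inotrope (50 μg/kg iv) was tested in the same dog. Relative potency = (% increase in dP/dt max to drug ÷ % increase to standard) × (standard dose ÷ drug dose).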

Canis familiaris [2] = test: Compound was examined for effects on cardiac contractility after oral administration of 0.5 mg/Kg to conscious dogs for 1 hr; type: functional, Canis lupus familiaris, Heart
Method in brief: (§2)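 Conscious dogs dosed orally by gavage with a solution of test substance. QA interval recorded every 0.16 h from 0.5 h predose to up to 4 h postdose. Each time-point value is the mean of six consecutive sets, each set the mean over an 8-s period. Result is the change from mean predose control QA interval, read at 1 h and 3 h. Saline-dosed controls n = 8.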

Canis familiaris [3] = test: Compound was examined for effects on cardiac contractility to decrease in QA interval after oral administration of 0.5 mg/Kg to conscious dogs for 3h; type: functional, Canis lupus familiaris, Heart; method in brief: as §2
Canis familiaris [4] = test: Compound was tested for cardiotonic activity after intravenous administration of 25 ug/Kg to anesthetized dogs; type: functional, Canis lupus familiaris
Method in brief: (§3)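 Anesthetized dogs with left ventricular pressure recorded by Millar catheter via the carotid artery. The signal is differentiated to give dP/dt max as the contractility index. Equilibration 0.75 h after surgery. Drug given iv in 0.9% saline 0.5 h after a standard inotrope (50 μg/kg). Doses repeated once control levels returned, at least 0.5 h apart. Result is % increase in dP/dt max after a single dose.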

Canis familiaris [5] = test: Relative inotropic potency compared with 4-[4-[2-(1,1-dioxo-2-isothiazolidinyl)ethyl]-1-piperidinyl]-6,7-dimethoxyquinazoline at 50 ug/kg after administration at 12.5 ug/kg intravenously to anesthetized dogs; type: functional, Canis lupus familiaris; method in brief: as §1
Canis familiaris [6] = test: Compound was examined for effects on cardiac contractility after oral administration of 0.125 mg/Kg to conscious dogs for 1 hr; type: functional, Canis lupus familiaris, Heart; method in brief: as §2
Canis familiaris [7] = test: Compound was examined for effects on cardiac contractility to decrease in QA interval after oral administration of 0.125 mg/Kg to conscious dogs for 3h; type: functional, Canis lupus familiaris, Heart; method in brief: as §2
Canis familiaris [8] = test: Compound was tested for cardiotonic activity after intravenous administration of 12.5 ug/Kg to anesthetized dogs; type: functional, Canis lupus familiaris; method in brief: as §3
Canis familiaris [9] = test: Compound was examined for effects on cardiac contractility after oral administration of 0.25 mg/Kg to conscious dogs for 1 hr; type: functional, Canis lupus familiaris, Heart; method in brief: as §2
Canis familiaris [10] = test: Compound was examined for effects on cardiac contractility to decrease in QA interval after oral administration of 0.25 mg/Kg to conscious dogs for 3h; type: functional, Canis lupus familiaris, Heart; method in brief: as §2
Canis familiaris [11] = test: Relative inotropic potency compared with 4-[4-[2-(1,1-dioxo-2-isothiazolidinyl)ethyl]-1-piperidinyl]-6,7-dimethoxyquinazoline at 50 ug/kg after administration at 10 ug/kg intravenously to anesthetized dogs; type: functional, Canis lupus familiaris; method in brief: as §1
Canis familiaris [12] = test: Compound was tested for cardiotonic activity after intravenous administration of 10 ug/Kg to anesthetized dogs; type: functional, Canis lupus familiaris; method in brief: as §3
Canis familiaris [13] = test: Relative inotropic potency compared with 4-[4-[2-(1,1-dioxo-2-isothiazolidinyl)ethyl]-1-piperidinyl]-6,7-dimethoxyquinazoline at 50 ug/kg after administration at 6.5 ug/kg intravenously to anesthetized dogs; type: functional, Canis lupus familiaris; details: in the assay text read “6.25 ug/kg” for “6.5 ug/kg”; method in brief: as §1
Canis familiaris [14] = test: Compound was examined for effects on cardiac contractility after oral administration of 0.0625 mg/Kg to conscious dogs for 1 hr; type: functional, Canis lupus familiaris, Heart; method in brief: as §2
Canis familiaris [15] = test: Compound was examined for effects on cardiac contractility to decrease in QA interval after oral administration of 0.0625 mg/Kg to conscious dogs for 3h; type: functional, Canis lupus familiaris, Heart; method in brief: as §2
Canis familiaris [16] = test: Compound was tested for cardiotonic activity after intravenous administration of 6.25 ug/Kg to anesthetized dogs; type: functional, Canis lupus familiaris; method in brief: as §3
Canis familiaris [17] = test: Relative inotropic potency compared with 4-[4-[2-(1,1-dioxo-2-isothiazolidinyl)ethyl]-1-piperidinyl]-6,7-dimethoxyquinazoline at 50 ug/kg after administration at 250 ug/kg intravenously to anesthetized dogs; type: functional, Canis lupus familiaris; method in brief: as §1
Canis familiaris [18] = test: Compound was tested for cardiotonic activity after intravenous administration of 250 ug/Kg to anesthetized dogs; type: functional, Canis lupus familiaris; method in brief: as §3
Canis familiaris [19] = test: Relative inotropic potency compared with 4-[4-[2-(1,1-dioxo-2-isothiazolidinyl)ethyl]-1-piperidinyl]-6,7-dimethoxyquinazoline at 50 ug/kg after administration at 50 ug/kg intravenously to anesthetized dogs; type: functional, Canis lupus familiaris; method in brief: as §1
Canis familiaris [20] = test: Compound was examined for effects on cardiac contractility after oral administration of 1 mg/Kg to conscious dogs for 1 hr; type: functional, Canis lupus familiaris, Heart; method in brief: as §2
Canis familiaris [21] = test: Compound was examined for effects on cardiac contractility to decrease in QA interval after oral administration of 1 mg/Kg to conscious dogs for 3h; type: functional, Canis lupus familiaris, Heart; method in brief: as §2
Canis familiaris [22] = test: Compound was tested for cardiotonic activity after intravenous administration of 50 ug/Kg to anesthetized dogs; type: functional, Canis lupus familiaris; method in brief: as §3
Canis familiaris [23] = test: Relative inotropic potency compared with 4-[4-[2-(1,1-dioxo-2-isothiazolidinyl)ethyl]-1-piperidinyl]-6,7-dimethoxyquinazoline at 50 ug/kg after administration of 50 ug/kg intravenously to anesthetized dogs; type: functional, Canis lupus familiaris; method in brief: as §1
Canis familiaris [24] = test: Relative inotropic potency compared with 4-[4-[2-(1,1-dioxo-2-isothiazolidinyl)ethyl]-1-piperidinyl]-6,7-dimethoxyquinazoline at 50 ug/kg after iv administration of 25 ug/kg to anesthetized dogs; type: functional, Canis lupus familiaris; method in brief: as §1

Cc1cc(-n2cncn2)cc2ccc(O)nc12
Relative inotropic potency (Canis familiaris [1]): 3.6
Decrease in QA interval (Canis familiaris [2]): 21 ms
Decrease in QA interval (Canis familiaris [3]): 21 ms
Increase in dP/dt max (Canis familiaris [4]): 67%

Cc1cc(-n2ccnc2C)cc2ccc(O)nc12
Relative inotropic potency (Canis familiaris [5]): 5.5
Decrease in QA interval (Canis familiaris [6]): 14 ms
Decrease in QA interval (Canis familiaris [7]): 13 ms
Increase in dP/dt max (Canis familiaris [8]): 50%

Cc1cc(-n2cnnn2)cc2ccc(O)nc12
Relative inotropic potency (Canis familiaris [1]): 3.4
Decrease in QA interval (Canis familiaris [9]): 15 ms
Decrease in QA interval (Canis familiaris [10]): 16 ms
Increase in dP/dt max (Canis familiaris [4]): 117%

Cc1cn(-c2cc(C)c3nc(O)cc(C)c3c2)c(C)n1
Relative inotropic potency (Canis familiaris [11]): 1.2
Increase in dP/dt max (Canis familiaris [12]): 10%

Cc1cc(-n2cnc(C(F)(F)F)c2)cc2ccc(O)nc12
Relative inotropic potency (Canis familiaris [5]): 4.5
Decrease in QA interval (Canis familiaris [6]): 11 ms
Decrease in QA interval (Canis familiaris [7]): 5 ms
Increase in dP/dt max (Canis familiaris [8]): 82%

Cc1cn(-c2cc(C)c3nc(O)ccc3c2)cn1
Relative inotropic potency (Canis familiaris [13]): 16.3
Decrease in QA interval (Canis familiaris [14]): 12 ms
Decrease in QA interval (Canis familiaris [15]): 7 ms
Increase in dP/dt max (Canis familiaris [16]): 59%

Cc1cn(-c2ccc3nc(O)ccc3c2)c(C)n1
Relative inotropic potency (Canis familiaris [17]): 0.2
Increase in dP/dt max (Canis familiaris [18]): 29%

Cc1cn(-c2cc(C)c3c(c2)CCC(=O)N3)c(C)n1
Relative inotropic potency (Canis familiaris [19]): 0.9
Decrease in QA interval (Canis familiaris [20]): 12 ms
Decrease in QA interval (Canis familiaris [21]): 13 ms
Increase in dP/dt max (Canis familiaris [22]): 52%

Cc1cn(-c2cc(C(F)(F)F)c3nc(O)ccc3c2)c(C)n1
Relative inotropic potency (Canis familiaris [17]): 0.2
Increase in dP/dt max (Canis familiaris [18]): 22%

Cc1cc(-n2cccn2)cc2ccc(O)nc12
Relative inotropic potency (Canis familiaris [23]): 1.7
Increase in dP/dt max (Canis familiaris [22]): 79%

Cc1cc(-n2ncnn2)cc2ccc(O)nc12
Relative inotropic potency (Canis familiaris [19]): 1.1
Increase in dP/dt max (Canis familiaris [22]): 24%

Cc1cc(-n2cncc2C)cc2ccc(O)nc12
Relative inotropic potency (Canis familiaris [5]): 4.9
Decrease in QA interval (Canis familiaris [6]): 14 ms
Decrease in QA interval (Canis familiaris [7]): 11 ms
Increase in dP/dt max (Canis familiaris [8]): 55%

Cc1cc(-n2cnnc2)cc2ccc(O)nc12
Relative inotropic potency (Canis familiaris [1]; in the assay text read “administration at 50 ug/kg” for “administration at 25 ug/kg”): 2.3
Decrease in QA interval (Canis familiaris [9]): 15 ms
Decrease in QA interval (Canis familiaris [10]): 17 ms
Increase in dP/dt max (Canis familiaris [22]): 68%

Cc1cn(-c2cc(C)c3c(c2)C(C)CC(=O)N3)c(C)n1 (stereo unspecified)
Relative inotropic potency (Canis familiaris [11]): 1.9
Increase in dP/dt max (Canis familiaris [12]): 20%

Cc1cc(-n2ccnc2)cc2ccc(O)nc12
Relative inotropic potency (Canis familiaris [24]): 4.5
Decrease in QA interval (Canis familiaris [9]): 20 ms
Decrease in QA interval (Canis familiaris [10]): 15 ms
Increase in dP/dt max (Canis familiaris [4]): 139%

Cc1[nH]c(=O)c(C#N)cc1-c1ccncc1 [MILRINONE]
Relative inotropic potency (Canis familiaris [1]): 1.6
Decrease in QA interval (Canis familiaris [9]): 13 ms
Decrease in QA interval (Canis familiaris [10]): 7 ms
Increase in dP/dt max (Canis familiaris [4]): 46%

Cc1cn(-c2cc(C)c3[nH]c(=O)ccc3c2)c(C)n1 [NANTERINONE]
Relative inotropic potency (Canis familiaris [5]): 7.6
Decrease in QA interval (Canis familiaris [9]): 16 ms
Decrease in QA interval (Canis familiaris [10]): 17 ms
Increase in dP/dt max (Canis familiaris [8]): 40%
